Results on 3 compounds are retold here after ChEMBL document CHEMBL5696442, “Discovery of type II inhibitors of TGFβ-activated kinase 1 (TAK1) and mitogen-activated protein kinase kinase kinase kinase 2 (MAP4K2)” (J Med Chem, 2015).

In test [1] the target is T1, Acylglycerol kinase, mitochondrial (Homo sapiens) (UniProt Q53H12).
T1 sequence (whole entry): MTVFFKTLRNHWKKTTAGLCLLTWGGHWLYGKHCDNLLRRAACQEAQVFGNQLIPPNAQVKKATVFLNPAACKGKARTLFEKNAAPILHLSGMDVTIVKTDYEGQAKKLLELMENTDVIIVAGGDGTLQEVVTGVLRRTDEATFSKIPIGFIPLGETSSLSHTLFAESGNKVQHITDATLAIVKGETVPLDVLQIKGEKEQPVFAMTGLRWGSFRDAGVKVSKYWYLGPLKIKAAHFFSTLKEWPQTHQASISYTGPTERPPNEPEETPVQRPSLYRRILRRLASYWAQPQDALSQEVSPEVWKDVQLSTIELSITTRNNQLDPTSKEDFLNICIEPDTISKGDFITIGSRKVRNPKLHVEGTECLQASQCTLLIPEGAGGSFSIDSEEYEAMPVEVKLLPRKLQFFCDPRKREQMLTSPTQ
Kind of test: Inhibition of AGK ATP labeling site in human Huh-7 cell lysate at 1 uM by KiNativ Profiling analysis relative to control. Type of test: subcellular.

Test [2] deals with Focal adhesion kinase 1 (Homo sapiens) (UniProt Q05397). Kind of test: Inhibition of FAK (unknown origin) at 1 uM by Ambit Kinomescan binding assay relative to control. A digest of the protocol: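 In vitro ATP-site competition binding assay against a panel of over 420 kinases (KinomeScan), with compound tested at 10 or 1 μM.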
Sequence of Focal adhesion kinase 1 (Homo sapiens) (Q05397 2-1052 limits assumed): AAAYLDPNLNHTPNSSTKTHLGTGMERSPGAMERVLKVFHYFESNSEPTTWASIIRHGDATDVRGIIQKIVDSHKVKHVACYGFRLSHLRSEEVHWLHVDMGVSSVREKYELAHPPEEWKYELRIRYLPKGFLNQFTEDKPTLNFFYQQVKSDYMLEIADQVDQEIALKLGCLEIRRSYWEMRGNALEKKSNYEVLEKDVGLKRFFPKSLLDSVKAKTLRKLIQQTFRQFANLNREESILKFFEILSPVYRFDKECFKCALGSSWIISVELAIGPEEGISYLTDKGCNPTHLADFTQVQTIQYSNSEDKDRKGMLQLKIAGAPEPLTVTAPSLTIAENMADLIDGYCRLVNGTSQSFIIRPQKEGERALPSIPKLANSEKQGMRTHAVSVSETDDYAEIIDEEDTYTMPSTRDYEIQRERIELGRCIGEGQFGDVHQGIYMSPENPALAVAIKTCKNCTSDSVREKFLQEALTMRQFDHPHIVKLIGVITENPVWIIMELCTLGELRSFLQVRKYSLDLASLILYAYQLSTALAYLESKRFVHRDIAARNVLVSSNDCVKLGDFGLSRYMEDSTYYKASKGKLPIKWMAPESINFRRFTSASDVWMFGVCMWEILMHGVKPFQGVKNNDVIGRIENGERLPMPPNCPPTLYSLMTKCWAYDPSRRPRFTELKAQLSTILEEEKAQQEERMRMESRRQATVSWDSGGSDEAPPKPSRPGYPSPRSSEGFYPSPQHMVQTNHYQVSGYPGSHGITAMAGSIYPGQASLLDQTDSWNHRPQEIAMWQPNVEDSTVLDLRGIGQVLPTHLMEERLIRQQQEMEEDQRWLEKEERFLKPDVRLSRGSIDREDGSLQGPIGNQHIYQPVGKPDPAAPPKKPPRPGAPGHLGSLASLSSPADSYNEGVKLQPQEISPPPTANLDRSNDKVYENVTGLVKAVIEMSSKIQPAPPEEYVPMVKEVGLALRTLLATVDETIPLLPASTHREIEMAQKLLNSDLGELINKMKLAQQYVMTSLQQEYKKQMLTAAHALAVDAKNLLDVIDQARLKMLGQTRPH
For test [3], the target named is Serine/threonine-protein kinase 24 (Homo sapiens) (UniProt Q9Y6E0). The experiment in a line: Inhibition of MST3 Lys2 labeling site harbouring IHRDIKAANVLLSEHGEVK in human A-375 cells at 5 uM by KiNativ Profiling analysis relative to control. In kind it is cell-based.
Sequence of Serine/threonine-protein kinase 24 (Homo sapiens) (Q9Y6E0 whole entry, looked up): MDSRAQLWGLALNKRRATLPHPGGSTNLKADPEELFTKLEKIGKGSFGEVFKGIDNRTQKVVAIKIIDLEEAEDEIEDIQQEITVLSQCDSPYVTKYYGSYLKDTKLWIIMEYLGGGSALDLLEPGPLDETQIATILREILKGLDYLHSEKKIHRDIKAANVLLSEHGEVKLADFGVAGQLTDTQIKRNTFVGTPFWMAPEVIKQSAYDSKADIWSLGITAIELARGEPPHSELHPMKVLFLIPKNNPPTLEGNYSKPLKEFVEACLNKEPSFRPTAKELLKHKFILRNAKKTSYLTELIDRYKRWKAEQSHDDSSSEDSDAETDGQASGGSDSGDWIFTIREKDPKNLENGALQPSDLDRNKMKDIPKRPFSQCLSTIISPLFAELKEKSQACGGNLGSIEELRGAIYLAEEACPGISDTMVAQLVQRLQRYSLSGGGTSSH
Test [4] deals with T2, Serine/threonine-protein kinase TAO2 (Homo sapiens) (UniProt Q9UL54).
T2 sequence (whole entry): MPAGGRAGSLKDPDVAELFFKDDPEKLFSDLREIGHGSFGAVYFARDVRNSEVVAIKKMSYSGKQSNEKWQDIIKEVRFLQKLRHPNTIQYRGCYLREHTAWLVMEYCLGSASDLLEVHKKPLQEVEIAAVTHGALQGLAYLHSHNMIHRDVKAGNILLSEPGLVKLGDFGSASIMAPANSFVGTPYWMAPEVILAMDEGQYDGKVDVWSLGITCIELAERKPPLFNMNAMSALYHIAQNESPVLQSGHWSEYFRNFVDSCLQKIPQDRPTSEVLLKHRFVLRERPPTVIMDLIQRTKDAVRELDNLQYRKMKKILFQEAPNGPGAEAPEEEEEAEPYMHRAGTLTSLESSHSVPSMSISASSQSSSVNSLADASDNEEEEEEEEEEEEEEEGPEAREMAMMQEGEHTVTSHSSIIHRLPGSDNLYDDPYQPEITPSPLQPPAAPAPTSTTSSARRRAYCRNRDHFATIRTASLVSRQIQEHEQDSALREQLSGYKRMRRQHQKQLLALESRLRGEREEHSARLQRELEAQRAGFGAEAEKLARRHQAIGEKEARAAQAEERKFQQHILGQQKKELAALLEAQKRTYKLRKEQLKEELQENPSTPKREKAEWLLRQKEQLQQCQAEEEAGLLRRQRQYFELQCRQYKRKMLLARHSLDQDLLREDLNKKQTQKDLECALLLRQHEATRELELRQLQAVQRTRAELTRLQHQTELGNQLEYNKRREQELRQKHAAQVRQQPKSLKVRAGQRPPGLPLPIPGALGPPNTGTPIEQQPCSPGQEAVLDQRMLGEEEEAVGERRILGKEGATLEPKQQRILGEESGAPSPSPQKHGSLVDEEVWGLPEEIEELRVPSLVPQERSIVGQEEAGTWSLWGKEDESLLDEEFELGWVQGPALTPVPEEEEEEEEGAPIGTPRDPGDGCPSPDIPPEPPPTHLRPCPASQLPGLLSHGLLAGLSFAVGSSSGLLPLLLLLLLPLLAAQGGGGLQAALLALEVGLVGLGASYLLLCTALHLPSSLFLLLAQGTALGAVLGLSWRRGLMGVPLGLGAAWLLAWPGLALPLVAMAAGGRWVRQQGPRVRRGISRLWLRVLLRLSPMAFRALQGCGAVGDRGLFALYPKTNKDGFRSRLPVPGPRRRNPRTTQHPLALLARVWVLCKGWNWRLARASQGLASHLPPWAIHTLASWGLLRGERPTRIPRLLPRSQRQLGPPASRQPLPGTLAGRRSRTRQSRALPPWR
Kind of test: Inhibition of TAO2 Lys2 labeling site in human A-375 cells at 0.05 uM by KiNativ Profiling analysis relative to control. In kind it is cell-based.

Test [5] has as its target Serine/threonine-protein kinase PAK 6 (Homo sapiens) (UniProt Q9NQU5). Kind of test: Inhibition of PAK6 (unknown origin) at 1 uM by Ambit Kinomescan binding assay relative to control; values are per cent of control.
Test [6] concerns the target Tyrosine-protein kinase ABL1 (Homo sapiens, UniProt P00519). The experiment in a line: Inhibition of ABL Lys1 labeling site in human A-375 cells at 5 uM by KiNativ Profiling analysis relative to control. Type of test: cell-based.
The target of test [7] is Serine/threonine-protein kinase 32C (Homo sapiens) (UniProt Q86UX6). Kind of test: Inhibition of YANK3 (unknown origin) at 10 uM by Ambit Kinomescan binding assay.
Sequence of Serine/threonine-protein kinase 32C (Homo sapiens) (Q86UX6 whole entry): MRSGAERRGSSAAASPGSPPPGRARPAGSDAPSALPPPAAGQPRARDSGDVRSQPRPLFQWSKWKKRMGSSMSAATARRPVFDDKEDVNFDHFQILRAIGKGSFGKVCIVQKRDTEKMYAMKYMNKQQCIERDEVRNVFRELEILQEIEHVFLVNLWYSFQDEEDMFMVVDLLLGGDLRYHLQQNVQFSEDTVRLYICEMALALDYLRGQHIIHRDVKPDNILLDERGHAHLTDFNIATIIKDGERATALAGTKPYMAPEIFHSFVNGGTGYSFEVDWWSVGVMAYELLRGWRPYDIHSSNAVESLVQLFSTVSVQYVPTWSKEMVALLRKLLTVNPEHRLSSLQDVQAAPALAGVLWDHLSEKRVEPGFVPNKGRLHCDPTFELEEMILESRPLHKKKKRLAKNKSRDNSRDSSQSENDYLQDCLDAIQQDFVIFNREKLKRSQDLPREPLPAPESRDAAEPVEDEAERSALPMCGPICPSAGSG
Test [8] addresses Dual specificity mitogen-activated protein kinase kinase 2 (Homo sapiens) (UniProt P36507). Kind of test: Inhibition of MAP2K2 Lys1 labeling site in human A-375 cells at 5 uM by KiNativ Profiling analysis relative to control. In kind it is cell-based.
The target in test [9] is Epidermal growth factor receptor (Homo sapiens) (UniProt P00533). Kind of test: Inhibition of EGFR ACT labeling site harbouring ITDFGLAKLLGAEEK in human A-375 cells at 0.5 uM by KiNativ Profiling analysis relative to control. In kind it is cell-based.
Sequence of Epidermal growth factor receptor (Homo sapiens) (P00533 whole entry): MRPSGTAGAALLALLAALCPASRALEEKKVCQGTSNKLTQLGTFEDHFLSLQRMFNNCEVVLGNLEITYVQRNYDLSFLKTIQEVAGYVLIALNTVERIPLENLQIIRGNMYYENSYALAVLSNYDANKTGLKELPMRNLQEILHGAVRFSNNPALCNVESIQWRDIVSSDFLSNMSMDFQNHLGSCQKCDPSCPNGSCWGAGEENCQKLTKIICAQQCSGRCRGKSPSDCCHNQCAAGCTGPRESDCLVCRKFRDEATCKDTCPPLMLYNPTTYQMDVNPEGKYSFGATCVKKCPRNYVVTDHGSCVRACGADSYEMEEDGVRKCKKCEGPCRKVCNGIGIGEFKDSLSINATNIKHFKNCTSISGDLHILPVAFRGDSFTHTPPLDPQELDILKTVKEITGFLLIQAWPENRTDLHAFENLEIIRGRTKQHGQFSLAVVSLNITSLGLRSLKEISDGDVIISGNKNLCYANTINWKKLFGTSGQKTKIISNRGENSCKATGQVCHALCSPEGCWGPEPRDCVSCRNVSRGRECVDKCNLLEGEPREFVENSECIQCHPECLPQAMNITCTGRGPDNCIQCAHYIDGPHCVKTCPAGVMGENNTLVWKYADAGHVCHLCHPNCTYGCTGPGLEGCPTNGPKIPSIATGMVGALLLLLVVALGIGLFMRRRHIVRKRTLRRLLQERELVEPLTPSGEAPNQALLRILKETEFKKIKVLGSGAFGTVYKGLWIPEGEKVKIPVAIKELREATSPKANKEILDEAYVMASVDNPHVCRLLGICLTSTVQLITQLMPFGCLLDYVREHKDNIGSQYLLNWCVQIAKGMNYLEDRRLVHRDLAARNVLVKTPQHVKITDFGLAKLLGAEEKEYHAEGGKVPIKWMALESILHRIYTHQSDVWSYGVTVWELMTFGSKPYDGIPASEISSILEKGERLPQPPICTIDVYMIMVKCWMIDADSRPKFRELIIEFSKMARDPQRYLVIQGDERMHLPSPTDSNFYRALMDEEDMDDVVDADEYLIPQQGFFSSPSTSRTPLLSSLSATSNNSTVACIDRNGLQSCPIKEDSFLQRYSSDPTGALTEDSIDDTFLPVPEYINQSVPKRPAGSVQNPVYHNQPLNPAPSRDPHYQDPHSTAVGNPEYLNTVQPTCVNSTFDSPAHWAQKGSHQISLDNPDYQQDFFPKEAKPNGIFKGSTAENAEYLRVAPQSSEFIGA
For test [10], the target named is Tyrosine-protein kinase Fer (Homo sapiens, UniProt P16591). Kind of test: Inhibition of FER Lys1 labeling site harbouring DKTSVAVKTCKEDLPQELK in human A-375 cells at 0.05 uM by KiNativ Profiling analysis relative to control. In kind it is cell-based.
In test [11] the target is 1-phosphatidylinositol 3-phosphate 5-kinase (Homo sapiens) (UniProt Q9Y2I7). Kind of test: Inhibition of PIP5K3 ATP labeling site in human Huh-7 cells at 10 uM by KiNativ Profiling analysis relative to control. In kind it is cell-based.
The target of test [12] is Cyclin-dependent kinase 2 (Homo sapiens) (UniProt P24941). The experiment in a line: Inhibition of CDK2 K2 labeling site in human Huh-7 cells at 1 uM by KiNativ Profiling analysis relative to control. Type of test: cell-based.
Test [13] addresses Cyclin-dependent kinase 7 (Homo sapiens) (UniProt P50613). Kind of test: Inhibition of CDK7 K2 labeling site in human Huh-7 cells at 1 uM by KiNativ Profiling analysis relative to control. Type of test: cell-based.
The target of test [14] is Focal adhesion kinase 1 (Homo sapiens) (UniProt Q05397). Kind of test: Inhibition of FAK K1 labeling site in human Huh-7 cells at 1 uM by KiNativ Profiling analysis relative to control. In kind it is cell-based.
The target in test [15] is Serine/threonine-protein kinase 38 (Homo sapiens) (UniProt Q15208). The experiment in a line: Inhibition of NDR1 K1 labeling site in human Huh-7 cells at 1 uM by KiNativ Profiling analysis relative to control. In kind it is cell-based.
Sequence of Serine/threonine-protein kinase 38 (Homo sapiens) (Q15208 2-465 limits assumed): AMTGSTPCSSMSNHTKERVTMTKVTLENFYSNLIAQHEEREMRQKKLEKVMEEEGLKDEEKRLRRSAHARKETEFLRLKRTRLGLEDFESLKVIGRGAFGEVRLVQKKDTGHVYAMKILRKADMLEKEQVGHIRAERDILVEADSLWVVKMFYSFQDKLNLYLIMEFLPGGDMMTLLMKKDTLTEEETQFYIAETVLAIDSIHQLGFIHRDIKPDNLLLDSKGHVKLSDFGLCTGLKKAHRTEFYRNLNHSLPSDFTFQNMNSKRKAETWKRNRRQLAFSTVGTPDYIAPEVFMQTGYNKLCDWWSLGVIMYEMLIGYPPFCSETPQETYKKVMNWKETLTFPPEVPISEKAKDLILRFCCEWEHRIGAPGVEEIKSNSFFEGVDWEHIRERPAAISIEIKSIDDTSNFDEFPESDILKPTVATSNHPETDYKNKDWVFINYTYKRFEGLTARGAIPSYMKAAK

Activity calls are given as the source filed them. No cut-off for these calls is given here.

Sequence of Dual specificity mitogen-activated protein kinase kinase 2 (Homo sapiens) (P36507 whole entry): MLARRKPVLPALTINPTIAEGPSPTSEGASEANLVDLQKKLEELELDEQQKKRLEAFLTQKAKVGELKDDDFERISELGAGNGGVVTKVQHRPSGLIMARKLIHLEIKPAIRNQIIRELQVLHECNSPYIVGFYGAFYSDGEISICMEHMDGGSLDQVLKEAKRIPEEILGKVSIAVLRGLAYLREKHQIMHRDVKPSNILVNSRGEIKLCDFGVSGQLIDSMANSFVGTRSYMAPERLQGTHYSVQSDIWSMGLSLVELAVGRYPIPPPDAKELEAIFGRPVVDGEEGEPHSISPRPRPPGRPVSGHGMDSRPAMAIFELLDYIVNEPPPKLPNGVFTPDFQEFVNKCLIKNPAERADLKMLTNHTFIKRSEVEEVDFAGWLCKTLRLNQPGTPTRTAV
Sequence of Cyclin-dependent kinase 7 (Homo sapiens) (P50613 whole entry): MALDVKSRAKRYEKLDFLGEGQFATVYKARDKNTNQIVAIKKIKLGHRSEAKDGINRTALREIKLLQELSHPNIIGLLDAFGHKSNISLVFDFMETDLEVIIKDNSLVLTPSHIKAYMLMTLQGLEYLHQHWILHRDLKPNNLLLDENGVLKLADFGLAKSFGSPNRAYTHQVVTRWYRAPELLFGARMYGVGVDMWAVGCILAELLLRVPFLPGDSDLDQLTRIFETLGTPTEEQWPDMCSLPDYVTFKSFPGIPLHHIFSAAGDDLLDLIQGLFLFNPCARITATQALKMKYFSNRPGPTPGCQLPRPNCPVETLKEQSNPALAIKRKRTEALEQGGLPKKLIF

As to `CNc1cc(Oc2cc(C(=O)Nc3cc(N4CCN(C)CC4)cc(C(F)(F)F)c3)ccc2C)ncn1`, in test [1], the inhibition was determined as 3.4%.
Regarding `CCN1CCN(Cc2ccc(NC(=O)c3ccc(C)c(/C=C/c4cnc5[nH]ccc5c4OC)c3)cc2C(F)(F)F)CC1`, the inhibition in [2] was 84%; in test [3], -0.1%; in test [4], 21.5%. Moreover, in test [5], the residual activity turned out to be 100%.
With `CCN1CCN(Cc2ccc(NC(=O)c3ccc(C)c(Oc4ccnc5[nH]ccc45)c3)cc2C(F)(F)F)CC1`, the inhibition in test [6] was 86.8%; in test [8], 1.3%; in [9] it was 0.7%; in [10], 62.8%; in test [11], 13.8%; in [12], 5%. For the same compound, the inhibition in test [13] was determined as 5.6%; in test [14] it was 32%; in test [15], 4.4%. Also, the inhibition entry in test [7] was “inactive”.
